Test results published in ChEMBL document CHEMBL2390820, “3-Biphenylimidazo[1,2-a]pyridines or [1,2-b]pyridazines and analogues, novel Flaviviridae inhibitors” (Eur J Med Chem, 2013).
≈ marks a conversion by molar mass, not a printed value.

Tests used:
[1] = Cytotoxicity against human Huh5-2 cells assessed as growth inhibition after 3 days by MTS assay; assay type: cell-based, Huh-5-2
In short: (§1)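 MDBK or Huh 5-2 cells were seeded at 5 × 10³/well in MEM-FCS, with serial compound dilutions added 24 h later. Cells proliferated 3 days at 37 °C, then metabolic activity was read by MTS/PMS. CC50 is the concentration inhibiting proliferation of exponentially growing cells by 50%, by linear interpolation.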

Hepatitis C virus = assay: Antiviral activity against HCV genotype 1b infected in Huh5-2 cells assessed as inhibition of viral replication after 4 days by luciferase reporter gene assay; assay type: functional, organism-based, Hepacivirus hominis, Huh-5-2; settings: Hepatitis C virus, genotype 1b, Huh-5-2, 96 h
In short: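 Huh 5-2 cells carrying the HCV subgenomic luciferase replicon were seeded at 5 × 10³/well with compound and incubated 4 days at 37 °C. Medium was removed and luciferase activity quantified. EC50 is the minimum concentration reducing replicon-driven luciferase signal by 50%.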

[2] = Cytotoxicity against MDBK cells assessed as growth inhibition after 3 days by MTS assay; assay type: cell-based, Bos taurus; settings: cattle; in short: as §1
[3] = Selectivity index, ratio of CC50 for Huh5-2 cells to EC50 for HCV genotype 1b infected in Huh5-2 cells; design: species or system Huh-5-2
In short: (§2)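 Selectivity index is the ratio of CC50 from the 3-day MTS/PMS proliferation assay to EC50 in the same cell line. For Huh 5-2 the EC50 is from the luciferase replicon assay; for MDBK it is from the MTS CPE assay.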

[4] = Antiviral activity against BVDV NADL infected in MDBK cells assessed as inhibition of virus-induced cytopathic effect formation after 5 days by MTS assay; assay type: functional, cell-based, Bovine viral diarrhea virus 1-NADL; settings: Bovine viral diarrhea virus isolates and strains, 120 h
In short: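 MDBK cells were seeded at 5 × 10³/well in MEM-FCS and held 24 h at 37 °C, 5% CO₂. Medium was replaced with 5-fold serial compound dilutions, then BVDV inoculum was added at MOI 2. CPE was read by MTS as OD at 490 nm. EC50 is the concentration giving 50% protection against virus-induced CPE, by linear interpolation.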

[5] = Selectivity index, ratio of CC50 for MDBK cells to EC50 for BVDV NADL infected in MDBK cells; in short: as §2

Compound	CC50 at 72 h [1]	EC50 (Hepatitis C virus)	CC50 at 72 h [2]	Ratio CC50/EC50 [3]	EC50 [4]	Ratio CC50/EC50 [5]
COc1ccccc1-c1nc2ccc(-c3ccsc3)nn2c1-c1cccc(-c2cccc(O)c2)c1	78.5 µg/mL (≈ 165 µM)	3.8 µg/mL (≈ 7.99 µM)	> 100 µg/mL	20.8	> 100 µg/mL	
Fc1ccc(-c2nc3ccc(-c4ccsc4)nn3c2-c2ccc(-c3ccccc3)cc2)cc1	> 112 µg/mL	> 112 µg/mL	> 50 µg/mL	>1	> 50 µg/mL	>1
Fc1ccc(-c2nc3ccc(-c4ccccc4)cn3c2-c2cccc(-c3ccccc3)c2)cc1	56.8 µg/mL (≈ 129 µM)	52.2 µg/mL (≈ 118 µM)	> 50 µg/mL	1.09	12 µg/mL (≈ 27.2 µM)	>4
COc1ccccc1-c1nc2ccc(-c3ccsc3)nn2c1-c1cccc(-c2ccoc2)c1	15.7 µg/mL (≈ 34.9 µM)	11.1 µg/mL (≈ 24.7 µM)	> 100 µg/mL	1.4	> 100 µg/mL	
CN1CCN(c2ccc3nc(-c4ccc(F)cc4)c(-c4ccc(-c5ccccc5)cc4)n3n2)CC1	45.3 µg/mL (≈ 97.7 µM)		> 50 µg/mL		> 50 µg/mL	>1
Fc1ccc(-c2nc3ccc(N4CCOCC4)cn3c2-c2ccc(-c3ccccc3)cc2)cc1	15.6 µg/mL (≈ 34.7 µM)	6.7 µg/mL (≈ 14.9 µM)	> 50 µg/mL	2.3	> 50 µg/mL	>1
COc1ccccc1-c1nc2ccc(-c3ccsc3)nn2c1-c1cccc(-c2ccccc2)c1	97.4 µg/mL (≈ 212 µM)	14.7 µg/mL (≈ 32 µM)	10.4 µg/mL (≈ 22.6 µM)	6.6	3.4 µg/mL (≈ 7.4 µM)	3.1
CC(C)(C)c1nc2ccc(-c3ccsc3)cn2c1-c1cccc(-c2ccccc2)c1	> 123 µg/mL	42.5 µg/mL (≈ 104 µM)	> 100 µg/mL	>2.4	62.6 µg/mL (≈ 153 µM)	>1.6
Oc1ccc(-c2cccc(-c3c(-c4ccc(F)cc4)nc4ccccn34)c2)cc1	69.5 µg/mL (≈ 183 µM)	13.5 µg/mL (≈ 35.5 µM)		5.1		
c1ccc(-c2cccc(-c3cnc4ccc(-c5ccsc5)cn34)c2)cc1	> 142 µg/mL	89.5 µg/mL (≈ 254 µM)	> 100 µg/mL	>1.6	> 100 µg/mL	>1
c1ccc(-c2cccc(-c3c(-c4ccsc4)nc4ccc(-c5ccsc5)cn34)c2)cc1	> 115 µg/mL	64.5 µg/mL (≈ 148 µM)	> 100 µg/mL	>1.8	6.6 µg/mL (≈ 15.2 µM)	>15.2
Fc1ccc(-c2nc3ccccn3c2-c2cccc(-c3ccc(Cl)cc3)c2)cc1	57.5 µg/mL (≈ 144 µM)	5.9 µg/mL (≈ 14.8 µM)	12.7 µg/mL (≈ 31.8 µM)	9.7	3 µg/mL (≈ 7.52 µM)	4.3
Fc1ccc(-c2nc3ccccn3c2-c2cccc(-c3ccccc3)c2)cc1	60.4 µg/mL (≈ 166 µM)	34.9 µg/mL (≈ 95.8 µM)		1.7		
COc1ccccc1-c1nc2ccc(-c3ccsc3)nn2c1-c1cccc(-c2ccc(O)cc2)c1	22.1 µg/mL (≈ 46.5 µM)	2.4 µg/mL (≈ 5.05 µM)	> 100 µg/mL	9.2	> 100 µg/mL	
CCOC(=O)c1nc2ccc(-c3ccsc3)cn2c1-c1cccc(-c2ccccc2)c1	> 118 µg/mL	53.1 µg/mL (≈ 125 µM)	67.7 µg/mL (≈ 159 µM)	>2.2	> 67.7 µg/mL	
COc1ccc(-c2cccc(-c3c(-c4ccc(F)cc4)nc4ccccn34)c2)cc1	34.8 µg/mL (≈ 88.2 µM)	1.63 µg/mL (≈ 4.13 µM)	> 100 µg/mL	21.3	2.8 µg/mL (≈ 7.1 µM)	>36
CN1CCN(c2cccc(-c3c(-c4ccc(F)cc4)nc4ccccn34)c2)CC1	60.1 µg/mL (≈ 156 µM)	21.8 µg/mL (≈ 56.4 µM)		2.8		

Compound	CC50 at 72 h [1]	EC50 (Hepatitis C virus)	CC50 at 72 h [2]	Ratio CC50/EC50 [3]	EC50 [4]	Ratio CC50/EC50 [5]
Fc1ccc(-c2nc3ccc(N4CCOCC4)nn3c2-c2ccccc2-c2ccccc2)cc1	11.1 µg/mL (≈ 24.6 µM)	11.1 µg/mL (≈ 24.6 µM)	31 µg/mL (≈ 68.8 µM)	1	11 µg/mL (≈ 24.4 µM)	3
Fc1ccc(-c2nc3ccc(-c4ccccc4)nn3c2-c2ccc(-c3ccccc3)cc2)cc1	45.3 µg/mL (≈ 103 µM)		> 50 µg/mL		> 50 µg/mL	>1
COc1ccccc1-c1nc2ccccn2c1-c1cccc(-c2ccccc2O)c1	95.8 µg/mL (≈ 244 µM)	48.9 µg/mL (≈ 125 µM)	14.4 µg/mL (≈ 36.7 µM)	2	7.55 µg/mL (≈ 19.2 µM)	1.9
COc1cccc(-c2cccc(-c3c(-c4ccc(F)cc4)nc4ccccn34)c2)c1	50.2 µg/mL (≈ 127 µM)	4.3 µg/mL (≈ 10.9 µM)	11.5 µg/mL (≈ 29.2 µM)	11.8	3.1 µg/mL (≈ 7.86 µM)	3.7
CC(C)(C)c1nc2ccc(-c3ccsc3)nn2c1-c1cccc(-c2ccco2)c1	41.3 µg/mL (≈ 103 µM)	8.6 µg/mL (≈ 21.5 µM)	> 100 µg/mL	4.8	> 100 µg/mL	
Fc1ccc(-c2nc3ccccn3c2-c2cccc(-c3ccncc3)c2)cc1	45.5 µg/mL (≈ 125 µM)	20.2 µg/mL (≈ 55.3 µM)	7 µg/mL (≈ 19.2 µM)	2.3	0.98 µg/mL (≈ 2.68 µM)	7.1
Fc1ccc(-c2nc3ccc(N4CCOCC4)nn3c2-c2ccc(-c3ccccc3)cc2)cc1	33.3 µg/mL (≈ 73.9 µM)		> 50 µg/mL		> 50 µg/mL	>1
CC(C)(C)c1nc2ccc(-c3ccsc3)nn2c1-c1cccc(-c2ccccc2O)c1	75.3 µg/mL (≈ 177 µM)	30.1 µg/mL (≈ 70.7 µM)	> 100 µg/mL	2.5	> 100 µg/mL	
Fc1ccc(-c2nc3ccccn3c2-c2cccc(-c3ccoc3)c2)cc1	66.2 µg/mL (≈ 187 µM)	19.2 µg/mL (≈ 54.2 µM)	5.6 µg/mL (≈ 15.8 µM)	3.4	1.7 µg/mL (≈ 4.8 µM)	3.2
Fc1ccc(-c2nc3ccc(N4CCOCC4)nn3c2-c2cccc(-c3ccccc3)c2)cc1	11.1 µg/mL (≈ 24.6 µM)		12 µg/mL (≈ 26.6 µM)		4 µg/mL (≈ 8.88 µM)	3
Fc1ccc(-c2nc3ccc(-c4ccccc4)cn3c2-c2ccc(-c3ccccc3)cc2)cc1	11.4 µg/mL (≈ 25.9 µM)	4.5 µg/mL (≈ 10.2 µM)	30 µg/mL (≈ 68.1 µM)	2.5	> 30 µg/mL	
COc1ccccc1-c1nc2ccccn2c1-c1cccc(-c2cccc(O)c2)c1	40.3 µg/mL (≈ 103 µM)	3.5 µg/mL (≈ 8.92 µM)		11.4		
Fc1ccc(-c2nc3ccccn3c2-c2ccc(-c3ccccc3)cc2)cc1	36 µg/mL (≈ 98.8 µM)	2.64 µg/mL (≈ 7.24 µM)				
Fc1ccc(-c2nc3ccccn3c2-c2cccc(-c3ccco3)c2)cc1	24.7 µg/mL (≈ 69.7 µM)	12.8 µg/mL (≈ 36.1 µM)		1.9		
COc1ccccc1-c1nc2ccc(-c3ccsc3)nn2c1-c1cccc(-c2ccco2)c1	54.3 µg/mL (≈ 121 µM)	15.1 µg/mL (≈ 33.6 µM)		3.6		
Fc1ccc(-c2nc3ccccn3c2-c2cccc(-c3cc4ccccc4o3)c2)cc1	54.9 µg/mL (≈ 136 µM)	28 µg/mL (≈ 69.2 µM)		2		
